Non-standard residues stand in square brackets, D forms with d. Residues, ends and D or L forms follow the SMILES beside them. Phe(4-CF3) = N[C@@H](Cc1ccc(C(F)(F)F)cc1)C(=O)O; Bip = N[C@@H](Cc1ccc(-c2ccccc2)cc1)C(=O)O; Phe(4-Br) = N[C@@H](Cc1ccc(Br)cc1)C(=O)O; Phe(4-CN) = N#Cc1ccc(C[C@H](N)C(=O)O)cc1; Phe(4-Cl) = N[C@@H](Cc1ccc(Cl)cc1)C(=O)O; Phe(4-F) = N[C@@H](Cc1ccc(F)cc1)C(=O)O; Phe(4-I) = N[C@@H](Cc1ccc(I)cc1)C(=O)O; 1Nal = N[C@@H](Cc1cccc2ccccc12)C(=O)O; Atc(2S) = N[C@@]1(C(=O)O)CCc2ccccc2C1; Phe(2-Me) = Cc1ccccc1C[C@H](N)C(=O)O; Cha = N[C@@H](CC1CCCCC1)C(=O)O; Aic = NC1(C(=O)O)Cc2ccccc2C1; Nphe = O=C(O)CNCc1ccccc1
Legend:
[1] = molecular target: T1, Neuropeptide S receptor (Mus musculus) (UniProt Q8BZP8); assay: Agonist activity at mouse recombinant NPS receptor expressed in HEK293 cells assessed as intracellular calcium mobilization relative to baseline; format: functional, cell-based
T1 sequence (whole entry): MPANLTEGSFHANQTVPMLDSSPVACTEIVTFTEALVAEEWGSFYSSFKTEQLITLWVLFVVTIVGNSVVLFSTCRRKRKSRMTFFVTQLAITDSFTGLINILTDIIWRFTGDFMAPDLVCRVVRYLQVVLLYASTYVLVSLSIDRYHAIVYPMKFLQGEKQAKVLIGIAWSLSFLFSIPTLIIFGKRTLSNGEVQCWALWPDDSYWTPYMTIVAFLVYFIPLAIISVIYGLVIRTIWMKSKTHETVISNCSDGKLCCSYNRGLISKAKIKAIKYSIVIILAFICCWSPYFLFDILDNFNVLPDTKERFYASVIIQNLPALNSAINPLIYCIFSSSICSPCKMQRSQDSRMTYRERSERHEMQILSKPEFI
In short: (§1)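 HEK293 cells stably expressing mouse NPSR, kept in DMEM with 10% FBS, 2 mM L-glutamine and hygromycin (100 mg/L), were seeded at 50 000 cells/well. Next day they were loaded with Fluo-4 AM (3 µmol), probenecid (2.5 mmol) and 0.01% pluronic acid for 30 min at 37 °C. Agonist dilutions in HBSS/HEPES with 0.02% BSA were added, and FlexStation II fluorescence was read at 22 °C.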

Neuropeptide S receptor = molecular target: T2, Neuropeptide S receptor (Mus musculus, UniProt Q8BZP8); assay: Agonist activity at mouse recombinant NPS receptor expressed in HEK293 cells assessed as intracellular calcium mobilization; format: functional, cell-based; in short: as §1
T2 sequence (Q8BZP8 whole entry): T1 sequence (whole entry)

Structure (SMILES)	Emax [1] [%]	EC50 (Neuropeptide S receptor) [nM]
CSCC[C@H](NC(=O)CNC(=O)[C@@H](NC(=O)CNC(=O)[C@@H](NC(=O)CNC(=O)[C@H](CC(N)=O)NC(=O)[C@H](CCCNC(=N)N)NC(=O)C1(NC(=O)[C@@H](N)CO)Cc2ccccc2C1)C(C)C)[C@@H](C)O)C(=O)N[C@@H](CCCCN)C(=O)N[C@@H](CCCCN)C(=O)N[C@H](C(=O)N[C@@H](CO)C(=O)N[C@@H](Cc1ccccc1)C(=O)N[C@@H](CCC(N)=O)C(=O)N[C@@H](CCCNC(=N)N)C(=O)N[C@@H](C)C(=O)N[C@@H](CCCCN)C(=O)N[C@@H](CO)C(=O)O)[C@@H](C)O (H-S[Aic]RNGVGTGMKKTSFQRAKS-OH)	211	33.9
CSCC[C@H](NC(=O)CNC(=O)[C@@H](NC(=O)CNC(=O)[C@@H](NC(=O)CNC(=O)[C@H](CC(N)=O)NC(=O)[C@H](CCCNC(=N)N)NC(=O)[C@]1(NC(=O)[C@@H](N)CO)CCc2ccccc2C1)C(C)C)[C@@H](C)O)C(=O)N[C@@H](CCCCN)C(=O)N[C@@H](CCCCN)C(=O)N[C@H](C(=O)N[C@@H](CO)C(=O)N[C@@H](Cc1ccccc1)C(=O)N[C@@H](CCC(N)=O)C(=O)N[C@@H](CCCNC(=N)N)C(=O)N[C@@H](C)C(=O)N[C@@H](CCCCN)C(=O)N[C@@H](CO)C(=O)O)[C@@H](C)O (H-S[Atc(2S)]RNGVGTGMKKTSFQRAKS-OH)	257	11.2
CSCC[C@H](NC(=O)CNC(=O)[C@@H](NC(=O)CNC(=O)[C@@H](NC(=O)CNC(=O)[C@H](CC(N)=O)NC(=O)[C@H](CCCNC(=N)N)NC(=O)[C@H](Cc1ccc(-c2ccccc2)cc1)NC(=O)[C@@H](N)CO)C(C)C)[C@@H](C)O)C(=O)N[C@@H](CCCCN)C(=O)N[C@@H](CCCCN)C(=O)N[C@H](C(=O)N[C@@H](CO)C(=O)N[C@@H](Cc1ccccc1)C(=O)N[C@@H](CCC(N)=O)C(=O)N[C@@H](CCCNC(=N)N)C(=O)N[C@@H](C)C(=O)N[C@@H](CCCCN)C(=O)N[C@@H](CO)C(=O)O)[C@@H](C)O (H-S[Bip]RNGVGTGMKKTSFQRAKS-OH)	170	20
CSCC[C@H](NC(=O)CNC(=O)[C@@H](NC(=O)CNC(=O)[C@@H](NC(=O)CNC(=O)[C@H](CC(N)=O)NC(=O)[C@H](CCCNC(=N)N)NC(=O)CN(Cc1ccccc1)C(=O)[C@@H](N)CO)C(C)C)[C@@H](C)O)C(=O)N[C@@H](CCCCN)C(=O)N[C@@H](CCCCN)C(=O)N[C@H](C(=O)N[C@@H](CO)C(=O)N[C@@H](Cc1ccccc1)C(=O)N[C@@H](CCC(N)=O)C(=O)N[C@@H](CCCNC(=N)N)C(=O)N[C@@H](C)C(=O)N[C@@H](CCCCN)C(=O)N[C@@H](CO)C(=O)O)[C@@H](C)O (H-S[Nphe]RNGVGTGMKKTSFQRAKS-OH)	246	15.5
CSCC[C@H](NC(=O)CNC(=O)[C@@H](NC(=O)CNC(=O)[C@@H](NC(=O)CNC(=O)[C@H](CC(N)=O)NC(=O)[C@H](CCCNC(=N)N)NC(=O)[C@H](Cc1ccc(C(F)(F)F)cc1)NC(=O)[C@@H](N)CO)C(C)C)[C@@H](C)O)C(=O)N[C@@H](CCCCN)C(=O)N[C@@H](CCCCN)C(=O)N[C@H](C(=O)N[C@@H](CO)C(=O)N[C@@H](Cc1ccccc1)C(=O)N[C@@H](CCC(N)=O)C(=O)N[C@@H](CCCNC(=N)N)C(=O)N[C@@H](C)C(=O)N[C@@H](CCCCN)C(=O)N[C@@H](CO)C(=O)O)[C@@H](C)O (H-S[Phe(4-CF3)]RNGVGTGMKKTSFQRAKS-OH)	286	2.57
CSCC[C@H](NC(=O)CNC(=O)[C@@H](NC(=O)CNC(=O)[C@@H](NC(=O)CNC(=O)[C@H](CC(N)=O)NC(=O)[C@H](CCCNC(=N)N)NC(=O)[C@H](Cc1ccc(C#N)cc1)NC(=O)[C@@H](N)CO)C(C)C)[C@@H](C)O)C(=O)N[C@@H](CCCCN)C(=O)N[C@@H](CCCCN)C(=O)N[C@H](C(=O)N[C@@H](CO)C(=O)N[C@@H](Cc1ccccc1)C(=O)N[C@@H](CCC(N)=O)C(=O)N[C@@H](CCCNC(=N)N)C(=O)N[C@@H](C)C(=O)N[C@@H](CCCCN)C(=O)N[C@@H](CO)C(=O)O)[C@@H](C)O (H-S[Phe(4-CN)]RNGVGTGMKKTSFQRAKS-OH)	296	3.31

Now those with a lower EC50 (Neuropeptide S receptor), led by results:

Emax [1] [%]	EC50 (Neuropeptide S receptor) [nM]	Structure (SMILES)
232	1.95	CSCC[C@H](NC(=O)CNC(=O)[C@@H](NC(=O)CNC(=O)[C@@H](NC(=O)CNC(=O)[C@H](CC(N)=O)NC(=O)[C@H](CCCNC(=N)N)NC(=O)[C@H](Cc1cccc2ccccc12)NC(=O)[C@@H](N)CO)C(C)C)[C@@H](C)O)C(=O)N[C@@H](CCCCN)C(=O)N[C@@H](CCCCN)C(=O)N[C@H](C(=O)N[C@@H](CO)C(=O)N[C@@H](Cc1ccccc1)C(=O)N[C@@H](CCC(N)=O)C(=O)N[C@@H](CCCNC(=N)N)C(=O)N[C@@H](C)C(=O)N[C@@H](CCCCN)C(=O)N[C@@H](CO)C(=O)O)[C@@H](C)O (H-S[1Nal]RNGVGTGMKKTSFQRAKS-OH)
221	1.35	CSCC[C@H](NC(=O)CNC(=O)[C@@H](NC(=O)CNC(=O)[C@@H](NC(=O)CNC(=O)[C@H](CC(N)=O)NC(=O)[C@H](CCCNC(=N)N)NC(=O)[C@H](CC1CCCCC1)NC(=O)[C@@H](N)CO)C(C)C)[C@@H](C)O)C(=O)N[C@@H](CCCCN)C(=O)N[C@@H](CCCCN)C(=O)N[C@H](C(=O)N[C@@H](CO)C(=O)N[C@@H](Cc1ccccc1)C(=O)N[C@@H](CCC(N)=O)C(=O)N[C@@H](CCCNC(=N)N)C(=O)N[C@@H](C)C(=O)N[C@@H](CCCCN)C(=O)N[C@@H](CO)C(=O)O)[C@@H](C)O (H-S[Cha]RNGVGTGMKKTSFQRAKS-OH)
222	1.86	CSCC[C@H](NC(=O)CNC(=O)[C@@H](NC(=O)CNC(=O)[C@@H](NC(=O)CNC(=O)[C@H](CC(N)=O)NC(=O)[C@H](CCCNC(=N)N)NC(=O)[C@H](Cc1ccccc1C)NC(=O)[C@@H](N)CO)C(C)C)[C@@H](C)O)C(=O)N[C@@H](CCCCN)C(=O)N[C@@H](CCCCN)C(=O)N[C@H](C(=O)N[C@@H](CO)C(=O)N[C@@H](Cc1ccccc1)C(=O)N[C@@H](CCC(N)=O)C(=O)N[C@@H](CCCNC(=N)N)C(=O)N[C@@H](C)C(=O)N[C@@H](CCCCN)C(=O)N[C@@H](CO)C(=O)O)[C@@H](C)O (H-S[Phe(2-Me)]RNGVGTGMKKTSFQRAKS-OH)
309	0.646	CSCC[C@H](NC(=O)CNC(=O)[C@@H](NC(=O)CNC(=O)[C@@H](NC(=O)CNC(=O)[C@H](CC(N)=O)NC(=O)[C@H](CCCNC(=N)N)NC(=O)[C@H](Cc1ccc(Br)cc1)NC(=O)[C@@H](N)CO)C(C)C)[C@@H](C)O)C(=O)N[C@@H](CCCCN)C(=O)N[C@@H](CCCCN)C(=O)N[C@H](C(=O)N[C@@H](CO)C(=O)N[C@@H](Cc1ccccc1)C(=O)N[C@@H](CCC(N)=O)C(=O)N[C@@H](CCCNC(=N)N)C(=O)N[C@@H](C)C(=O)N[C@@H](CCCCN)C(=O)N[C@@H](CO)C(=O)O)[C@@H](C)O (H-S[Phe(4-Br)]RNGVGTGMKKTSFQRAKS-OH)
298	0.708	CSCC[C@H](NC(=O)CNC(=O)[C@@H](NC(=O)CNC(=O)[C@@H](NC(=O)CNC(=O)[C@H](CC(N)=O)NC(=O)[C@H](CCCNC(=N)N)NC(=O)[C@H](Cc1ccc(Cl)cc1)NC(=O)[C@@H](N)CO)C(C)C)[C@@H](C)O)C(=O)N[C@@H](CCCCN)C(=O)N[C@@H](CCCCN)C(=O)N[C@H](C(=O)N[C@@H](CO)C(=O)N[C@@H](Cc1ccccc1)C(=O)N[C@@H](CCC(N)=O)C(=O)N[C@@H](CCCNC(=N)N)C(=O)N[C@@H](C)C(=O)N[C@@H](CCCCN)C(=O)N[C@@H](CO)C(=O)O)[C@@H](C)O (H-S[Phe(4-Cl)]RNGVGTGMKKTSFQRAKS-OH)
291	1.1	CSCC[C@H](NC(=O)CNC(=O)[C@@H](NC(=O)CNC(=O)[C@@H](NC(=O)CNC(=O)[C@H](CC(N)=O)NC(=O)[C@H](CCCNC(=N)N)NC(=O)[C@H](Cc1ccc(F)cc1)NC(=O)[C@@H](N)CO)C(C)C)[C@@H](C)O)C(=O)N[C@@H](CCCCN)C(=O)N[C@@H](CCCCN)C(=O)N[C@H](C(=O)N[C@@H](CO)C(=O)N[C@@H](Cc1ccccc1)C(=O)N[C@@H](CCC(N)=O)C(=O)N[C@@H](CCCNC(=N)N)C(=O)N[C@@H](C)C(=O)N[C@@H](CCCCN)C(=O)N[C@@H](CO)C(=O)O)[C@@H](C)O (H-S[Phe(4-F)]RNGVGTGMKKTSFQRAKS-OH)
243	1.78	CSCC[C@H](NC(=O)CNC(=O)[C@@H](NC(=O)CNC(=O)[C@@H](NC(=O)CNC(=O)[C@H](CC(N)=O)NC(=O)[C@H](CCCNC(=N)N)NC(=O)[C@H](Cc1ccc(I)cc1)NC(=O)[C@@H](N)CO)C(C)C)[C@@H](C)O)C(=O)N[C@@H](CCCCN)C(=O)N[C@@H](CCCCN)C(=O)N[C@H](C(=O)N[C@@H](CO)C(=O)N[C@@H](Cc1ccccc1)C(=O)N[C@@H](CCC(N)=O)C(=O)N[C@@H](CCCNC(=N)N)C(=O)N[C@@H](C)C(=O)N[C@@H](CCCCN)C(=O)N[C@@H](CO)C(=O)O)[C@@H](C)O (H-S[Phe(4-I)]RNGVGTGMKKTSFQRAKS-OH)
